Measurements as given in PubChem BioAssay.
Records with an inconclusive call do not appear.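 The calls were made as follows, unless noted: active = viability at or below 27.92% in each of two runs, the all-compound median minus 4 SD; inconclusive = no clear call, values can overlap the other calls; inactive = the rest.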

Experiments:
[1] = OD615 S. cerevisiae growth inhibition, permissive medium, pilot counter-assay, permissive growth control for S. cerevisiae lifespan shortening project (AID 705;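 active = growth inhibition above 25% in both replicates, a cutoff set 3 SD above the mean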); settings: OD615, 24 h, at 10 µM, stronger effect = higher value
Procedure, shortened: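 System: S. cerevisiae with engineered DeaD lifespan system / Measured by: absorbance (optical density) at 615 nm / Read-out: reduction in yeast growth (OD615) / Times: 4 h cell pre-growth, 24 h exposure at 30 °C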

[2] = Restrictive medium S. cerevisiae growth inhibition, OD615, pilot screen of yeast lifespan reduction project, restrictive growth control (AID 706;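 active = growth inhibition above a set limit, 3 SD over mean compound inhibition, in both replicates, cut at about 43% in these data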;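 also: modified DeaD lifespan yeast strain shifted to restrictive glucose medium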); settings: OD615, 48 h, at 10 µM, stronger effect = higher value
Procedure, shortened: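 System: Engineered S. cerevisiae DeaD strain | Buffer or medium: Glucose-based CSMM-D restrictive medium | Schedule: 4 h pre-incubation, 48 h exposure at 30 °C | Technique: Optical density at 615 nm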

[3] = viability gain of MRP-1-high H69AR cells under doxorubicin, pilot screen, MRP-1 activator project, CellTiter-Glo, duplicate (AID 807;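 active = viability increase at or above a cutoff of the median across tested compounds plus 3 SD, cut at about 8.5% in these data, passing the limit was not always enough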;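 also: compound pretreatment 18-22 h then 72 h combined with doxorubicin; 0% = doxorubicin alone and 100% = vehicle without doxorubicin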); settings: H69AR viability with doxorubicin, CellTiter-Glo luminescence; at 10 µM; stronger effect = higher value
[4] = growth suppression of beta-catenin knockout HCT116, pilot screen, human colon tumor cells (AID 823;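 active = cell viability at or below a set limit in both duplicate runs, the limit being the all-compound median minus 4 SD, cut at about 23% in these data, passing the limit was not always enough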;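 also: 0% = wells killed by 20 µM Hyamine and 100% = untreated DMSO cell wells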); settings: CellTiter-Glo, 60 h, at 10 µM, stronger effect = lower value
[5] = growth suppression of PTEN-deleted HCT116, pilot screen, cell-based, HCT116 clonal line, CellTiter-Glo (AID 824); settings: 60 h, at 10 µM, stronger effect = lower value;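 also: 0% = 20 µM Hyamine control and 100% = vehicle cell control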
[6] = inhibitors of the yeast RAM network, pilot screen, dse1pr::URA3 reporter, 5-FOA selection (AID 869;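 active = inhibition over a set limit, the all-compound mean plus 3 SD, in both replicate runs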;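 also: 0% = DMSO wells with no growth and 100% = 10 µM 1-NA-PP1 with full growth; RAM network block rescues cells from 5-FOA so hits raise OD615 growth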); settings: S. cerevisiae dse1pr::URA3 5-FOA growth, OD615, 2 d; at 10 µM; stronger effect = higher value; strain carries analog-sensitive mutant Cbk1 kinase
[7] = RAM signaling pathway blockade in yeast – S. cerevisiae, Pdr1DBD-CYC8 efflux-inhibited sensitized strain, primary screen (AID 1298;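 active = RAM network inhibition above 8.4% in each of two replicates, 3 SD over the compound average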;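 also: 0% = DMSO untreated cells without growth and 100% = 10 µM 1-NA-PP1 full growth; higher means more yeast growth rescued from 5-FOA killing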); settings: S. cerevisiae cbk1-as DSE1-URA3 strain, 5-FOA growth OD615, 2 d; at 50 µM; stronger effect = higher value

COc1ccccc1N1CCN(C(=O)CCc2ccc(S(=O)(=O)NC(C)C)cc2)CC1
inactive: growth inhibition [1] -12.7% | growth inhibition [2] -19.8% | viability increase [3] -2.97% | viability [4] 97.6% | viability [5] 102% | inhibition [6] 0.85% | RAM network inhibition [7] 4.61%

COc1ccc(/C(N)=C/C(=O)C(C)(C)C)cc1
inactive: growth inhibition [1] -14.2% | growth inhibition [2] -11.6% | viability increase [3] 0.55% | viability [4] 96.1% | viability [5] 98.2% | inhibition [6] 2.5% | RAM network inhibition [7] 4.84%

COc1ccc(-c2nc(-c3ccc(NC(=O)c4ccncc4)cc3)no2)cc1OC
inactive: growth inhibition [1] -3.46% | growth inhibition [2] 9.41% | viability increase [3] 0.06% | viability [4] 42.6% | viability [5] 50.8% | inhibition [6] 2.85% | RAM network inhibition [7] 2.92%

O=S(=O)(NCc1csc(-c2cccnc2)n1)c1cccs1
inactive: growth inhibition [1] 5.38% | growth inhibition [2] -1.74% | viability increase [3] -0.79% | viability [4] 98% | viability [5] 90% | inhibition [6] 1.69% | RAM network inhibition [7] 1.3%

O=C(CCN1C(=O)c2ccccc2C1=O)OCn1nnc2ccccc2c1=O
inactive: growth inhibition [1] -14.7% | growth inhibition [2] -15.3% | viability increase [3] -0.15% | viability [4] 107% | viability [5] 100% | inhibition [6] 4.12% | RAM network inhibition [7] 2.39%

CC(CNC(=O)C1CCCCC1)NC(=O)C1CCCCC1 (stereo not drawn)
inactive: growth inhibition [1] -7.69% | growth inhibition [2] -6.86% | viability increase [3] 0.64% | viability [4] 89.6% | viability [5] 92.5% | inhibition [6] 0.08% | RAM network inhibition [7] 4%

Cc1ccc(S(=O)(=O)N=C2SCCCS2)cc1
inactive: growth inhibition [1] -3.74% | growth inhibition [2] 6.67% | viability increase [3] -2.68% | viability [4] 99.2% | viability [5] 99.5% | inhibition [6] 1.31% | RAM network inhibition [7] 2.39%

COc1ccc2cc(CCNC(=O)c3c(-c4ccccc4Cl)noc3C)c(=O)[nH]c2c1
inactive: growth inhibition [1] -14.1% | growth inhibition [2] -21.1% | viability increase [3] -3.23% | viability [4] 103% | viability [5] 92.7% | inhibition [6] 1.02% | RAM network inhibition [7] 4.72%

Cc1nn(Cc2nc(-c3cccs3)no2)c(C)c1Br
inactive: growth inhibition [1] 0.735% | growth inhibition [2] 12% | viability increase [3] -1.13% | viability [4] 103% | viability [5] 101% | inhibition [6] 1.93% | RAM network inhibition [7] 3.61%

Cc1ccc(-c2n[nH]c(=S)n2C)cc1
inactive: growth inhibition [1] -2.22% | growth inhibition [2] 11.2% | viability increase [3] -1.46% | viability [4] 97.5% | viability [5] 101% | inhibition [6] 2.21% | RAM network inhibition [7] 3.7%

CCOC(=O)CNC(=O)CSc1nnc(Cn2c(=O)sc3ccccc32)n1C
inactive: growth inhibition [1] -6.96% | growth inhibition [2] 6.85% | viability increase [3] -1.45% | viability [4] 108% | viability [5] 98% | inhibition [6] 0.83% | RAM network inhibition [7] 3.34%

O=C(NCC1CCCO1)NC1(C(F)(F)F)Oc2ccccc2O1 (stereo not drawn)
inactive: growth inhibition [1] -24.1% | growth inhibition [2] -16% | viability increase [3] -7.32% | viability [4] 60.8% | viability [5] 67.1% | inhibition [6] 1.9% | RAM network inhibition [7] 2.09%

COC(=O)CCS(=O)(=O)c1cc(Cl)ccc1Cl
inactive: growth inhibition [1] -5.18% | growth inhibition [2] 7.17% | viability increase [3] -1.81% | viability [4] 95.4% | viability [5] 94.9% | inhibition [6] -1.08% | RAM network inhibition [7] 1.34%

Cc1ccc2oc(=O)c3cnn(CC(=O)N(CCC(C)C)Cc4ccco4)c3c2c1
inactive: growth inhibition [1] -4.76% | growth inhibition [2] -1.21% | viability increase [3] -3.21% | viability [4] 88.5% | viability [5] 87.3% | inhibition [6] 0.29% | RAM network inhibition [7] 5.23%

Cc1cc(C)n(Cc2ccccc2F)c(=O)c1C#N
inactive: growth inhibition [1] -7.71% | growth inhibition [2] -16.5% | viability increase [3] -1.4% | viability [4] 105% | viability [5] 96.9% | inhibition [6] 0.375% | RAM network inhibition [7] 4.95%

O=C(Cc1ccccc1)Nc1c(C(=O)N2CCOCC2)cnn1-c1ccccc1
inactive: growth inhibition [1] 6.39% | growth inhibition [2] -23.4% | viability increase [3] -1.59% | viability [4] 93.5% | viability [5] 97% | inhibition [6] 1.21% | RAM network inhibition [7] 1.24%

COc1ccc(N(CC(=O)Nc2ccc3c(c2)OCO3)S(C)(=O)=O)c(OC)c1
inactive: growth inhibition [1] -12.6% | growth inhibition [2] -4.5% | viability increase [3] -2.19% | viability [4] 97.9% | viability [5] 96.5% | inhibition [6] 1.41% | RAM network inhibition [7] 4.05%

N#CCC(=O)Nc1sc2c(c1C(N)=O)CCCC2
inactive: growth inhibition [1] -12.7% | growth inhibition [2] -7.35% | viability increase [3] -1.93% | viability [4] 97.5% | viability [5] 99.9% | inhibition [6] 3.18% | RAM network inhibition [7] 0.67%

C=CCOc1cccc(C2c3c(oc4ccc(F)cc4c3=O)C(=O)N2CCCN2CCOCC2)c1 (stereo not drawn)
inactive: growth inhibition [1] -4.2% | growth inhibition [2] 2.91% | viability increase [3] -5.54% | viability [4] 93% | viability [5] 93.5% | inhibition [6] -0.045% | RAM network inhibition [7] 1.42%

Cc1cccc(N2C(=O)SC(N(CC(=O)O)c3cccc(C)c3)C2=O)c1 (stereo not drawn)
inactive: growth inhibition [1] -12.5% | growth inhibition [2] 15.6% | viability increase [3] -3.96% | viability [4] 103% | viability [5] 99.1% | inhibition [6] 1.24% | RAM network inhibition [7] 5.06%

CCCCCn1c(N(C)Cc2ccccc2)nc2c1c(=O)[nH]c(=O)n2C
inactive: growth inhibition [1] -4.46% | growth inhibition [2] -2.36% | viability increase [3] -0.81% | viability [4] 74% | viability [5] 69.3% | inhibition [6] 0.435% | RAM network inhibition [7] 1.07%

CC(c1ccccc1F)n1cc(C(=O)NCc2ccncc2)nn1 (stereo not drawn)
inactive: growth inhibition [1] -19.2% | growth inhibition [2] -8.25% | viability increase [3] -0.75% | viability [4] 96.3% | viability [5] 94.9% | inhibition [6] 1.86% | RAM network inhibition [7] 4.53%

Brc1cnc(N2CCCC2)nc1N1CCCCC1
inactive: growth inhibition [1] -5.12% | growth inhibition [2] 2.11% | viability increase [3] -2.63% | viability [4] 86.2% | viability [5] 84.4% | inhibition [6] 2.09% | RAM network inhibition [7] 0%

Cc1cc2cc(CNC(=O)c3ccc(S(=O)(=O)N4CCCCC4)cc3)ccc2n1C
inactive: growth inhibition [1] 14.5% | growth inhibition [2] 11.4% | viability increase [3] -0.91% | viability [4] 97.4% | viability [5] 94.2% | inhibition [6] 1.04% | RAM network inhibition [7] 3.71%
